Here are results for three substances from ChEMBL document CHEMBL3085728, “Conformational modifications of gB from herpes simplex virus type 1 analyzed by synthetic peptides” (J Med Chem, 2013).

Active and inactive are the calls of the source. The calls are words filed in the database; no cut-off is given here.

Series [1] deals with Human alphaherpesvirus 1. The series is described as follows: Antiviral activity against Herpes simplex virus type 1 assessed as inhibition of viral entry into African green monkey Vero cells at 20 to 200 uM compound treated post viral titration for 30 mins measured 48 hrs post viral titration by plaque formation assay. The format is functional, organism-based.
Series [2] concerns Human alphaherpesvirus 1. The series is described as follows: Antiviral activity against Herpes simplex virus type 1 assessed as inhibition of viral entry into African green monkey Vero cells at 100 uM compound preincubated with virus for 45 mins followed by viral titration measured 48 hrs post viral titration by plaque formation assay relative to control. Conditions: Human alphaherpesvirus 1, Vero. The format is functional.

Series [3] concerns Vero. The series is described as follows: Cytotoxicity against African green monkey Vero cells at 10 to 500 uM after 24 hrs by LDH assay. The format is cell-based. Conditions: chlorocebus sabaeus. The essentials: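 Vero monolayers exposed to peptides at 10, 50, 100, 200, 250 and 500 μM for 24 h; viability read by lactate dehydrogenase release with a commercial cytotoxicity detection kit, compared against untreated cells.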

The subject of series [4] is Human alphaherpesvirus 1. The series can be described thus: Antiviral activity against Herpes simplex virus type 1 assessed as inhibition of viral entry into African green monkey Vero cells compound co-treated with cells and viral inoculum for 45 mins measured after 48 hrs by plaque formation assay. The format is functional, organism-based. Conditions: Human alphaherpesvirus 1, Vero. The essentials: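 Cotreatment: Vero cells exposed to peptide (10–200 μM, serum-free DMEM) together with serial dilutions of LacZ HSV-1 inoculum for 45 min at 37 °C. Nonpenetrated virus inactivated by pH 3.0 citrate, then 48 h at 37 °C in DMEM with CMC; X-gal staining, plaques counted. Triplicates; inhibition percentage vs no-peptide control.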

H-YNHIQRHVNDMLGR-OH: in series [1], the inhibition entry is “inactive”. In series [2], the inhibition at 100 µM came out at 100%. Moreover, the Activity result in series [3] is given as “Non-toxic”.

H-YNHIQRHVNDMLGRVKKAWEE-OH: the Activity entry in series [3] was “Non-toxic”.

For the substance H-FARLQFTYNHIQRHVRDMEGR-OH, in series [4], the half-maximal inhibitory concentration (IC50) was 60 µM. The inhibition entry in series [1] is “inactive”. In addition, the inhibition at 100 µM in series [2] was determined as 100%. Also, the Activity entry in series [3] is “Non-toxic”.
